Source: PubChem
GSIS activator – primary screen for activators of insulin secretion dependent on glucose, INS-1E cells, GLuc reporter luminescence; hit rate 0.61% among 370,000; activation, % at 16.6 µM; INS-1E GLuc reporter insulin secretion, 2-3 h;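 active = lowest replicate activation of at least 40%, so every replicate reaches that level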
S100A4 inh HTS – S100A4-myosin IIA interaction inhibition. S100A4/TAMRA-MyoIIA peptide fluorescence polarization. inhibition, % at 10.7 µM. hit rate 0.14% among 360,000. AID 652163;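 active = mean inhibition of at least 70% across replicates, with every replicate also reaching that level; inconclusive = mean inhibition reaches 70% but some replicates fall short; inactive = mean inhibition below 70%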
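Material: S100A4 monomer protein / Buffer or medium: 50 mM HEPES pH 7.2, 10 mM CaCl2, 100 mM KCl / Times: 5 min incubation before reading / Benchmarks: neutral control DMSO, positive control TFP / Reagent: labelled myosin peptide probe, 5 nM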
RAD52 inh – inhibitors of human RAD52 DNA annealing; P43351; recombinant RAD52 DNA annealing, FRET fluorescence; hit rate 0.46% among 360,000; inhibition, % at 18.7 µM; AID 651710;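 active = every replicate showing at least 50% inhibition; inconclusive = mean inhibition at least 50% but not in every replicate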
AF4-AF9 inh – inhibitors of human MLL-AF4/AF9 interaction; P42568; AlphaScreen, biotin-AF4 peptide binding to FLAG-AF9; inhibition, % at 10 µM; hit rate 0.47% among 350,000;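 active = every replicate reaching a set inhibition limit, whatever the replicate mean, cut at about 25% in these data; inconclusive = mean inhibition reaches that limit but some replicates miss it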
RAD54 branch – blocks human RAD54 Holliday junction branch migration | inhibition, % at 10.4 µM | hit rate 0.14% among 360,000 | FAM/BHQ fluorescence;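 active = mean normalized replicate activity at least 40 and at least half of replicates scoring 40 or more; inconclusive = only one of the two criteria met; inactive = mean below 40 and under half of replicates reaching 40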;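 also: inhibitors cause a drop in the FAM fluorescence signal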
RAD52 DNA ctr – counter-screen for RAD52 inhibitors: DNA binding compounds; Salmon sperm DNA/acridine orange FP displacement; shares compounds with RAD52 inh; hit rate 8% among 1,000; AC50, µM;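 active = fitted half-maximal concentration for signal loss at or below twice the highest dose tested, in every separate run, actives reach about 64 µM in these data; inconclusive = runs disagree, or flat partial signal loss, or poor fit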
Hits are given with their value; i = inactive; ? = inconclusive; nt = not tested or not shown. Sampled rows, rich in hits. Any-hit rate of the full collection: about 1.3%.

SMILES	GSIS activator	S100A4 inh HTS	RAD52 inh	AF4-AF9 inh	RAD54 branch	RAD52 DNA ctr
CCN1C[C@]2(COC)CC[C@H](O)[C@@]34C5C[C@H]6[C@H](O)C5[C@](O)(C[C@H]6OC)[C@@H]([C@H](OC)C23)[C@@H]14 (stereo partly specified)	nt	nt	nt	nt	i	nt
O=C(O)[C@H]1[C@H](CO)[C@H]2Cn3c(ccc(-c4ccncc4)c3=O)[C@@H]1N2C(=O)C1CC1	i	nt	nt	nt	nt	nt
CC[N+](C)(CC)CCCCOc1ccc2c(c1)C(=O)c1cc(OCCCC[N+](C)(CC)CC)ccc1-2	i	i	105	i	99	19µM
Fc1ccccc1CNC1CN2CCC1CC2 (stereo unspecified)	i	i	i	i	nt	nt
COc1cc2c3cc1Oc1cc(ccc1O)C[C@@H]1c4c(cc(OC)c(O)c4Oc4cccc(c4)C[C@@H]3N(C)CC2)CC[N+]1(C)C	i	i	70	i	i	i
CCCCCCCCCCCCCCCC[N+](C)(C)C	nt	i	80	i	i	?
COc1cc2c3cc1Oc1cc(ccc1O)C[C@@H]1c4c(cc(OC)c(O)c4Oc4ccc(cc4)C[C@H]3N(C)CC2)CCN1C	i	i	52	?	i	i
N#Cc1cccc(-c2ccc([C@H]3[C@@H](CO)N4CCCCN(C(=O)Cc5ccccc5)C[C@@H]34)cc2)c1	i	i	i	i	i	nt
C=C1[C@@H](OC(C)=O)[C@]23C[C@@H]1[C@@H](OC(C)=O)CC2[C@]12C4C[C@H]3[C@H]1N(CC)C[C@]4(C)CC[C@@H]2O (stereo partly specified)	i	i	78	i	i	i
Cc1ccc(OC(=O)N(C)C[C@@H]2OCc3ccccc3-c3c(n(C)c4ccccc34)C(=O)N([C@H](C)CO)C[C@@H]2C)cc1	i	i	i	i	nt	nt
COc1cc2c3cc1Oc1c(OC)c(OC)cc4c1[C@H](Cc1ccc(cc1)Oc1cc(ccc1O)C[C@H]3N(C)CC2)N(C)CC4	nt	i	58	i	i	i
Ic1ccccc1CN[C@@H]1C2CCN(CC2)[C@@H]1C(c1ccccc1)c1ccccc1	nt	i	62	i	i	i
